In publication PMC8020290 (Journal of Ginseng Research, 2020):
Like-named read-outs stand apart in the source and are kept apart here. Marks after values point to notes of the source that are not given here.

Legend:
[1] = type: in vivo, Sprague Dawley rats; settings: for AUC: 0 to 48 h; for AUC / Cmax / T1/2 / Tmax / half-life: plasma after intragastric ginsenoside Rb1 100 mg/kg, mean ± SE; for AUC increase compared with the control group: after intragastric ginsenoside Rb1 100 mg/kg
Method in brief: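 Male SD rats (200 ± 20 g, n = 8/group) were gavaged daily for two weeks with prebiotic fibre at 1.0 g/d/rat, or sterile water (10 ml/kg). After an overnight fast, test compound was given intragastrically at 100 mg/kg. Ophthalmic plexus blood was drawn at 0.25–48 h. Plasma was acetone-precipitated with a saikosaponin A internal standard and run on positive-mode UPLC-ESI-QqQ-MS/MS. AUC0–48h came from non-compartmental analysis, mean ± SE, ANOVA/Bonferroni.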

[2] = cited from earlier work
[3] = tested on: intestinal microflora; settings: after colimycin 20 mg/kg/day; decreased from 22.1 ± 1.2%; cited from earlier work
[4] = FOS group (1.0 g/d/rat, two weeks)
[5] = Fibersol-2 group (1.0 g/d/rat, two weeks)
[6] = GOS group (1.0 g/d/rat, two weeks)
[7] = Sprague-Dawley, rat, plasma, po, 100 mg/kg, Cmax, FOS group (1.0 g/d/rat, two weeks)
[8] = Sprague-Dawley, rat, plasma, po, 100 mg/kg, Cmax, Fibersol-2 group (1.0 g/d/rat, two weeks)
[9] = Sprague-Dawley, rat, plasma, po, 100 mg/kg, Cmax, GOS group (1.0 g/d/rat, two weeks)
[10] = Sprague-Dawley, rat, plasma, po, 100 mg/kg, T1/2, FOS group (1.0 g/d/rat, two weeks)
[11] = Sprague-Dawley, rat, plasma, po, 100 mg/kg, T1/2, Fibersol-2 group (1.0 g/d/rat, two weeks)
[12] = Sprague-Dawley, rat, plasma, po, 100 mg/kg, T1/2, GOS group (1.0 g/d/rat, two weeks)
[13] = Sprague-Dawley, rat, plasma, po, 100 mg/kg, Tmax, FOS group (1.0 g/d/rat, two weeks)
[14] = Sprague-Dawley, rat, plasma, po, 100 mg/kg, Tmax, Fibersol-2 group (1.0 g/d/rat, two weeks)
[15] = Sprague-Dawley, rat, plasma, po, 100 mg/kg, Tmax, GOS group (1.0 g/d/rat, two weeks)

## CC(C)=CCC[C@](C)(O[C@@H]1O[C@H](CO)[C@@H](O)[C@H](O)[C@H]1O)[C@H]1CC[C@]2(C)[C@@H]1[C@H](O)C[C@@H]1[C@@]3(C)CC[C@H](O)C(C)(C)[C@@H]3CC[C@]12C [CK, 20-O-β-D-glucopyranosyl-20(S)-protopanaxadiol]
[1]; [4]
  AUC: 1056.88 ± 173.22^ab ng/ml∗h
  Cmax: 42.94 ± 12.08^a ng/ml
  T1/2: 92.12 ± 158.19^a h
  Tmax: 24.80 ± 15.60^b h
[1]; [5]
  AUC: 1251.99 ± 740.67^b ng/ml∗h
  Cmax: 53.38 ± 25.17^a ng/ml
  T1/2: 50.86 ± 65.79^a h
  Tmax: 29.00 ± 19.72^b h
[1]; [6]
  AUC: 1434.71 ± 415.30^b ng/ml∗h
  Cmax: 57.46 ± 7.17^a ng/ml
  T1/2: 77.35 ± 129.14^a h
  Tmax: 15.30 ± 11.98^ab h
[1]; GOS intervention
  AUC increase compared with the control group: 2.42 times
[1]; fibersol-2 intervention
  AUC increase compared with the control group: 2.11 times
[2]
  oral bioavailability: 1.8–35.0%

## CC(C)=CCC[C@](C)(O[C@@H]1O[C@H](CO[C@@H]2O[C@H](CO)[C@@H](O)[C@H](O)[C@H]2O)[C@@H](O)[C@H](O)[C@H]1O)[C@H]1CC[C@]2(C)[C@@H]1[C@H](O)C[C@@H]1[C@@]3(C)CC[C@H](O[C@@H]4O[C@H](CO)[C@@H](O)[C@H](O)[C@H]4O[C@@H]4O[C@H](CO)[C@@H](O)[C@H](O)[C@H]4O)C(C)(C)[C@@H]3CC[C@]12C [Rb1, ginsenoside Rb1]
[1]; [4]
  AUC: 34494.77 ± 8770.73^bc ng/ml∗h
[1]; [5]
  AUC: 42110.46 ± 6452.33^c ng/ml∗h
[1]; [6]
  AUC: 30813.79 ± 3334.99^b ng/ml∗h
[1]; FOS intervention
  AUC increase compared with the control group: 2.52 times
[1]; GOS intervention
  AUC increase compared with the control group: 2.25 times
[1]; [7]
  Cmax: 1530 ± 343 ng/mL
[1]; [8]
  Cmax: 3880 ± 2370 ng/mL
[1]; [9]
  Cmax: 1210 ± 126 ng/mL
[1]; [10]
  half-life: 19.4 ± 4.44 h
[1]; [11]
  half-life: 24.2 ± 4.81 h
[1]; [12]
  half-life: 19.7 ± 2.06 h
[1]; [13]
  Tmax: 6.3 ± 2.82 h
[1]; [14]
  Tmax: 1 ± 1.12 h
[1]; [15]
  Tmax: 3.2 ± 3.55 h
[1]; fibersol-2 intervention
  AUC increase compared with the control group: 3.07 times
[2]
  oral bioavailability: 0.28–1.18%

## colimycin
[3]
  ginsenoside Rb1-hydrolysing activity by intestinal microflora: 4.7 ± 2.7%

## CC(C)=CCC[C@](C)(O[C@@H]1O[C@H](CO)[C@@H](O)[C@H](O)[C@H]1O)[C@H]1CC[C@]2(C)[C@@H]1[C@H](O)C[C@@H]1[C@@]3(C)CC[C@H](O[C@@H]4O[C@H](CO)[C@@H](O)[C@H](O)[C@H]4O[C@@H]4O[C@H](CO)[C@@H](O)[C@H](O)[C@H]4O)C(C)(C)[C@@H]3CC[C@]12C [Rd, ginsenoside Rd]
[1]; [4]
  AUC: 1616.98 ± 321.59^b ng/ml∗h
[1]; [5]
  AUC: 1754.98 ± 335.76^b ng/ml∗h
[1]; [6]
  AUC: 1479.93 ± 381.35^b ng/ml∗h
[1]; FOS intervention
  AUC increase compared with the control group: 1.91 times
[1]; GOS intervention
  AUC increase compared with the control group: 1.74 times
[1]; [7]
  Cmax: 110 ± 25.1 ng/mL
[1]; [8]
  Cmax: 145 ± 67.2 ng/mL
[1]; [9]
  Cmax: 156 ± 39 ng/mL
[1]; [10]
  half-life: 15.2 ± 5.17 h
[1]; [11]
  half-life: 10.3 ± 3.79 h
[1]; [12]
  half-life: 18.6 ± 18 h
[1]; [13]
  Tmax: 7.6 ± 0.89 h
[1]; [14]
  Tmax: 7.6 ± 1.67 h
[1]; [15]
  Tmax: 6.4 ± 0.89 h
[1]; fibersol-2 intervention
  AUC increase compared with the control group: 2.06 times

## CC(C)=CCC[C@](C)(O[C@@H]1O[C@H](CO)[C@@H](O)[C@H](O)[C@H]1O)[C@H]1CC[C@]2(C)[C@@H]1[C@H](O)C[C@@H]1[C@@]3(C)CC[C@H](O[C@@H]4O[C@H](CO)[C@@H](O)[C@H](O)[C@H]4O)C(C)(C)[C@@H]3CC[C@]12C [F2, ginsenoside F2]
[1]; [4]
  AUC: 200.38 ± 41.50^b ng/ml∗h
[1]; [5]
  AUC: 153.78 ± 36.00^ab ng/ml∗h
[1]; [6]
  AUC: 121.97 ± 29.35^a ng/ml∗h
[1]; FOS intervention
  AUC increase compared with the control group: 1.94 times
[1]; [7]
  Cmax: 15.2 ± 2.49 ng/mL
[1]; [8]
  Cmax: 35.3 ± 18.3 ng/mL
[1]; [9]
  Cmax: 11.4 ± 3.44 ng/mL
[1]; [10]
  half-life: 23.2 ± 37.8 h
[1]; [11]
  half-life: 2.67 ± 0.95 h
[1]; [12]
  half-life: 4.52 ± 3.73 h
[1]; [13]
  Tmax: 8 ± 1.41 h
[1]; [14]
  Tmax: 6.8 ± 1.09 h
[1]; [15]
  Tmax: 7.6 ± 1.67 h
